Values joined by “and” are separate entries in the source; they are usually repeats but may differ in a detail not shown here. Equal entries are not always repeated.

Data on three compounds can be found in article PMC9632315 (The Oncologist, 2022).

In series [1] the test system is plasma kynurenine production. The following applies: cited from earlier work.
Series [2] can be described thus: Epacadostat plasma pharmacokinetics, noncompartmental analysis. Format: in vivo, human. As to conditions: steady state cycle 1/day 8; for AUC / half-life / Tmax: human, plasma, oral; for AUC: AUC0-τ; for half-life: t ½; for Tmax: t max, median (range). Summed up: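 Test compound 100 mg oral bid (B, C); pembrolizumab 200 mg IV q3w. A: oxaliplatin 85, leucovorin 400, 5-FU 400 mg/m2 bolus then 1200 mg/m2 per day over 46 h; days 1, 15, 28-day cycles. B: nab-paclitaxel 125, gemcitabine 1000 mg/m2; days 1, 8, 15, 28-day cycles. C: paclitaxel 200 mg/m2, carboplatin AUC 6; day 1, 21-day cycles.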

The conditions of series [3]: stated without reference; cited from earlier work.
Another series has as its system IDO1. The following applies: patients with advanced solid tumors; cited from earlier work.
A further series concerns advanced melanoma. The following applies: patients with advanced melanoma; median follow-up of 12.4 months; cited from earlier work.
Where [4] appears, read: group A, mFOLFOX6, individual value (n ≤ 2).
[5] abbreviates: group C, paclitaxel and carboplatin, individual values (n ≤ 2).
Where [6] appears, read: group D, pemetrexed and platinum agent, individual value (n ≤ 2).
Where [7] appears, read: group G, 5-FU and platinum agent, individual values (n ≤ 2).
[8] abbreviates: 100 mg twice daily, group B, nab-paclitaxel and gemcitabine, individual value (n ≤ 2).

Broadly, the AUC is the area under the concentration-time curve, a measure of exposure. A low value points to low exposure. By half-life is commonly meant the time needed for the level to fall by half in the phase considered. A higher half-life goes with slow decline. The Tmax is the time from dosing to the highest level. For the compound `NS(=O)(=O)NCCNc1nonc1C(=NO)Nc1ccc(F)c(Br)c1` [Epacadostat], the maximally tolerated dose in series [1] was 600 mg BID. In series [1] (in combination with pembrolizumab, retrospective analysis), the “epacadostat dose required for suppression of plasma kynurenine production” value was 600 mg BID. Besides, the CLss/F in series [2] (setting [4]) is 81.7 L/h; in series [2] (group B, nab-paclitaxel and gemcitabine, individual value (n ≤ 2)), 82.6 L/h; in series [2] (setting [5]) it was 70.4 L/h and 93.5 L/h; in series [2] (setting [6]), 126 L/h; in series [2] (setting [7]), 76.8 L/h and 81.3 L/h. In addition, the AUC0-τ in series [2] (setting [5]) amounted to 2.44 µM·h; in series [2] (setting [6]) it was 1.81 µM·h; in series [2] (setting [7]), 2.81 µM·h. In addition, the “t ½” value is 2.62 h and 1.07 h in series [2] (setting [5]); 1.30 h in series [2] (setting [7]). For the same compound, the AUC in series [2] (setting [8]) turned out to be 2.76 µM·h; in series [2] (100 mg twice daily, group C, paclitaxel and carboplatin, individual values (n ≤ 2)), 3.24 µM·h; in series [2] (setting [4]) it was 2.79 µM·h; in series [2] (setting [7]), 2.97 µM·h. Further, the half-life is 1.42 h in series [2] (setting [8]), 1.78 h in series [2] (setting [4]), 1.3 h in series [2] (setting [6]) and 1.35 h in series [2] (setting [7]). The Tmax in series [2] (group A, mFOLFOX6, N=6) turned out to be 2.9 h; in series [2] (group F, gemcitabine and platinum agent, N=7) it was 2.1 h; in series [2] (group G, 5-FU and platinum agent, N=8), 3.1 h. Besides, the clearance mechanism entry in series [3] is “cleared predominantly by hepatic glucuronidation”. Further, in the series with IDO1, the “metabolism of tryptophan to kynurenine, whole blood assays” value was “effectively inhibits”. The “percentage decrease in kynurenine levels from baseline to day 15” value in the series with IDO1 is reported as “dose dependent”.
On to `Nc1nc2[nH]cc(CCc3ccc(C(=O)N[C@@H](CCC(=O)O)C(=O)O)cc3)c2c(=O)[nH]1` [pemetrexed, Pemetrexed, reference compound], for which the clearance mechanism result in series [3] is “cleared by renal excretion”.
Turning to “placebo plus pembrolizumab: ECHO-301/KEYNOTE-252 control arm: placebo plus the PD-1 inhibitor pembrolizumab”, in the series on advanced melanoma, the “OS (median)” value is recorded as “not reached”.
